Data taken from PMC2744100 (Journal of medicinal chemistry, 2009).
Where two headings read alike, the source gives them in different places.

How the values were obtained:
[1] = target: T1, TCCYP51 (Trypanosoma cruzi, UniProt Q7Z1V1); conditions: read-out: Kd of enzyme/substrate complex formation; preferred substrate; cited from earlier work
[2] = target: T1, TCCYP51; assay: Spectral titration of TCCYP51; assay type: binding; conditions: ligand-free maximum 417 nm
[3] = system: TC trypomastigotes and amastigotes; assay: Growth inhibition assay in TC cells; assay type: cell-based, Trypanosoma cruzi; conditions: for Effect on parasites in cardiomyocytes at 20 μM: 20 μM compound; for Antiparasitic effect in both human forms of TC: pre-treatment of trypomastigotes, 1–50 μM
Summary of the method: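 Trypomastigotes (10^6) pre-exposed 30 min to test compound in DMSO (1–50 μM) or DMSO alone. Then added in triplicate to rat cardiomyocyte monolayers, 10 parasites/cell, for 2 h. Unbound parasites were removed and cultures kept 72 h in DMEM + 10% FBS. T. cruzi per 200 cells and % infection were counted microscopically on Giemsa stain. Mean ± SD; Student t test versus DMSO.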

[4] = system: TC epimastigotes; assay: TC cellular sterol analysis; assay type: cell-based, Trypanosoma cruzi; conditions: 50 μM, TLC
[5] = target: T1, TCCYP51; assay: ESI-MS analysis of non-covalent interactions in TCCYP51; assay type: binding; conditions: ESI-mass spectrometry, 20-HCl 100 μM
[6] = target: T1, TCCYP51; assay type: biochemical; conditions: reconstituted enzyme reaction
[7] = system: rat cardiomyocyte monolayers; assay: Effect on cardiomyocyte monolayers in the growth inhibition assay; assay type: cell-based; conditions: concentrations higher than 10 μM
[8] = system: TC epimastigotes; conditions: 1 μM; cited from earlier work
[9] = system: TC cells; conditions: published values; cited from earlier work

T1 sequence (Q7Z1V1 whole entry): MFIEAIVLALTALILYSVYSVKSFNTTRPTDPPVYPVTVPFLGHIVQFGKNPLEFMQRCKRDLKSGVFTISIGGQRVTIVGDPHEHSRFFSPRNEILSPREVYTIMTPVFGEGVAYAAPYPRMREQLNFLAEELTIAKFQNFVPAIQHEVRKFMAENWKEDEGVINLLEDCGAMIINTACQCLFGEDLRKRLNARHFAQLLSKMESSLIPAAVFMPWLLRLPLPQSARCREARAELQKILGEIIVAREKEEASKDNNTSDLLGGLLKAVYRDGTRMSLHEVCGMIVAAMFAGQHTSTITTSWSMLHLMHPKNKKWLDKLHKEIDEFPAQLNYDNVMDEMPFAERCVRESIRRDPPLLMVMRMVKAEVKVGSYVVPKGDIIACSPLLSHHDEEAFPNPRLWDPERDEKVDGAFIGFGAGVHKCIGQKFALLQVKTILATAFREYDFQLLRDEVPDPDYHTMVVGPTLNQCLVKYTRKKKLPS

For `C=C(CC[C@@H](C)[C@H]1CC[C@@]2(C)C3=C(CC[C@]12C)[C@@]1(C)CC[C@H](O)C(C)(C)[C@@H]1CC3)C(C)C` [24-methylenedihydrolanosterol], the Kd [1] is listed as roughly 1 µM.

In the case of `CCC(C(=O)Nc1ccncc1)c1ccccc1` (centres unmarked) [Compound 5, 2-phenyl-N-pyridin-4-ylbutanamide], the “Spectral Response in TCCYP51, Soret band maximum” value (“Spectral Response in TCCYP51” for short) [2] is reported as 422 nm.

In the case of `O=C(Nc1ccncc1)C1c2ccccc2Oc2ccccc21` [Compound 7], the “Spectral Response in TCCYP51” value [2] is reported as 422 nm.

With `CC1CCC(C(=O)NC(Cc2c[nH]c3ccccc23)C(=O)Nc2ccncc2)CC1` (centres unmarked) [Compound 9] the “Spectral Response in TCCYP51” value [2] was 422 nm, the “Effect on parasites in cardiomyocytes at 20 μM” value (from here on “Effect on parasites”) ([3]; 72 h) was “practically eliminated from cardiomyocytes” and the “Antiparasitic effect in both human forms of TC” value (from here on “Antiparasitic effect”) [3] was “clear dose-dependent antiparasitic effect”.

With `COc1ccc2c(c1)c(CC(=O)Nc1cccnc1)c(C)n2C(=O)c1ccc(Cl)cc1` [Compound 12] the “Spectral Response in TCCYP51” value [2] was 422 nm.

For `COc1ccc2c(c1)c(CC(=O)NCc1ccccn1)c(C)n2C(=O)c1ccc(Cl)cc1` [Compound 13], the “Spectral Response in TCCYP51” value [2] was 418 nm, the “Effect on parasites” value ([3]; 72 h) was “practically eliminated from cardiomyocytes” and the “Antiparasitic effect” value [3] was “clear dose-dependent antiparasitic effect”.

For `COc1ccc2c(c1)c(CC(=O)NCc1ccncc1)c(C)n2C(=O)c1ccc(Cl)cc1` [Compound 14], the “Spectral Response in TCCYP51” value [2] was 422 nm.

In the case of `COc1ccc2c(c1)c(CC(=O)NC(C)c1ccncc1)c(C)n2C(=O)c1ccc(Cl)cc1` (centres unmarked) [Compound 15], the “Spectral Response in TCCYP51” value [2] is reported as 422 nm.

For `COc1ccc2c(c1)c(CC(=O)Nc1ccccn1)c(C)n2C(=O)c1ccc(Cl)cc1` [Compound 16], the “Spectral Response in TCCYP51” value [2] was 416 nm.

In the case of `COc1ccc2c(c1)c(CC(=O)Nc1ncccn1)c(C)n2C(=O)c1ccc(Cl)cc1` [Compound 17], the “Spectral Response in TCCYP51” value [2] is reported as 417 nm.

With `COc1ccc2c(c1)c(CC(=O)NCc1ccc(Cl)nc1)c(C)n2C(=O)c1ccc(Cl)cc1` [Compound 18] the “Spectral Response in TCCYP51” value [2] was 420 nm, the “Effect on parasites” value ([3]; 72 h) was “practically eliminated from cardiomyocytes” and the “Antiparasitic effect” value [3] was “clear dose-dependent antiparasitic effect”.

In the case of `COc1ccc2c(c1)c(CC(=O)NCc1ccc(C(F)(F)F)nc1)c(C)n2C(=O)c1ccc(Cl)cc1` [Compound 19], the “Spectral Response in TCCYP51” value [2] is reported as 420 nm.

With `COc1ccc2c(c1)c(CC(=O)NCCc1cccnc1)c(C)n2C(=O)c1ccc(Cl)cc1` [Compound 20] the “Effect on TC cellular sterol composition” value [4] was “very similar effect on cellular sterol composition”, the “Spectral Response in TCCYP51” value [2] was 422 nm and the “Effect on parasites” value ([3]; 72 h) was “practically eliminated from cardiomyocytes”. For the same compound, the “ED50 (growth inhibition)” value ([3]; TC amastigotes in cardiomyocytes, 72 h) was less than 1 µM, the “Antiparasitic effect” value [3] was “clear dose-dependent antiparasitic effect” and the “Binding stoichiometry to TCCYP51” value [5] was “simultaneous binding of two inhibitor molecules to the enzyme”.

In the case of `COc1ccc2c(c1)c(CC(=O)NCCc1cccc(Cl)c1)c(C)n2C(=O)c1ccc(Cl)cc1` [Compound 21], the “Spectral Response in TCCYP51” value [2] is reported as 419 nm, the “Character of TCCYP51 inhibition (reversibility)” value [6] is reported as “functionally irreversible” and the “Effect on cardiomyocyte monolayers” value [7] is reported as “release cardiomyocyte monolayers at higher concentrations”.

For `COc1ccc2c(c1)c(CC(=O)NCC(C)c1ccccc1)c(C)n2C(=O)c1ccc(Cl)cc1` (centres unmarked) [Compound 22], the “Spectral Response in TCCYP51” value [2] was 419 nm, the “Character of TCCYP51 inhibition (reversibility)” value [6] was “functionally irreversible” and the “Effect on cardiomyocyte monolayers” value [7] was “release cardiomyocyte monolayers at higher concentrations”.

In the case of `O=C(NC(Cn1ccnc1)c1ccc(Cl)cc1Cl)c1ccc(-c2nnc(-c3ccccc3)o2)cc1` (centres unmarked) [SDZ-284629, N-(1-(2,4-dichlorophenyl)-2-(1H-imidazol-1-yl)ethyl)-4-(5-phenyl-1,3,4-oxadiazol-2-yl)benzamide], the “Effect on TC cellular sterol composition” value [8] is listed as “the pathway practically stops at the stage of the C14-methylated sterol precursors”.

For `O=C(Cn1ccnc1[N+](=O)[O-])NCc1ccccc1` [benznidazole], the “ED50 in TC cells” value [9] is given as 25 to 50 µM.
